Measurements taken from ChEMBL document CHEMBL3351823, “Synthesis and biological evaluations of new analogs of 2-methoxyestradiol: inhibitors of tubulin and angiogenesis” (Eur J Med Chem, 2014).
Activity calls are given as the source filed them. No cut-off for these calls is given here.

How the values were obtained:
[1] = Anticancer activity against human OVCAR3 cells assessed as cell growth inhibition after 5 days by MTT assay; type: functional, cell-based; details: OVCAR-3, 120 h
[2] = Anticancer activity against human WM35 cells assessed as cell growth inhibition after 5 days by MTT assay; type: functional, cell-based; details: WM35, 120 h
K562 = assay: Anticancer activity against human K562 cells assessed as cell growth inhibition after 5 days by MTT assay; type: functional, cell-based; details: K562, 120 h
Summary of the method: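 Compounds dissolved in DMSO and serially diluted in medium. Equal volume added to cells at about 40,000 cells/ml, set by doubling time. K562 grown in RPMI with 2-mercaptoethanol, L-glutamine and 10% FCS, no antibiotics. Drug-free wells served as control. Growth read on a plate reader; IC50 taken graphically as % of control growth. Three experiments run in duplicate.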

Tubulin = Tubulin (Sus scrofa, UniProt P02554+P02550); assay: Inhibition of porcine brain tubulin polymerization after 60 mins
Summary of the method: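 Wells pre-chilled at 4 °C for 30 min. Mixture of Mes buffer pH 6.6 with MgCl2, GTP, tubulin (50 µl of 11 mg/ml in Mes buffer) and test compound in DMSO. Absorbance recorded at 25 °C over 60 min. Change in optical density compared with untreated controls.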

[3] = Antiangiogenic activity in BAECs after 18 hrs by extracellular matrix assay; type: functional, Bos taurus; details: baec
Summary of the method: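 Extracellular matrix thawed at 4 °C, 50 µl per well, set 10 min at 37 °C. Solid wells incubated 30 min with BAECs (30,000 cells/well), then given analogs at the same concentration. IC50 from three experiments run in duplicate.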

[4] = target: T1, Estrogen receptor (Homo sapiens) (UniProt P03372); assay: Agonist activity at estrogen receptor (unknown origin) expressed in rat PC12 cells coexpressing ER-luc at 10 uM after 24 hrs; type: cell-based; details: PC-12
T1 sequence (whole entry): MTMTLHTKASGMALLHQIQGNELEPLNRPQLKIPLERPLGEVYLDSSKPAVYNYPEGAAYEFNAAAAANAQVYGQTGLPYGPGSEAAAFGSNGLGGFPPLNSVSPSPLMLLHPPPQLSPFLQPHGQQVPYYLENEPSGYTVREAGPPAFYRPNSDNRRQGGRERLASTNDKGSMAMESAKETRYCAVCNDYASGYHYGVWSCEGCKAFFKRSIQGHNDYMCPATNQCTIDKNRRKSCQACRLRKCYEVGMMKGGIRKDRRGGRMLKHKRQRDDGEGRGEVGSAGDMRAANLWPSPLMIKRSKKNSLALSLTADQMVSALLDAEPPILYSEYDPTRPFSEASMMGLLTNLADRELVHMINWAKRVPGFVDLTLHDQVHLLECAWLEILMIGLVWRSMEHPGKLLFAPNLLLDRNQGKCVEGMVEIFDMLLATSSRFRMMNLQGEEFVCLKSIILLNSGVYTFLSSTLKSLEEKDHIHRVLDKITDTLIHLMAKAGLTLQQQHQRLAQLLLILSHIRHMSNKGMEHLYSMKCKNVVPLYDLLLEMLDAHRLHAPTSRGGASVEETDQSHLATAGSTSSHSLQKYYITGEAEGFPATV
Summary of the method: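 PC-12 cells plated at 7 × 10⁴ cells/ml, 37 °C, 5% CO₂; co-transfected with ERE-luc and ER one day after plating (liposome complexes in serum-free DMEM, serum medium restored after 3 h). Treated next day for 24 h; 0.1% DMSO solvent control, 17-β-estradiol positive control. Luciferase read with 1 mM luciferin, normalised to Renilla; 2 independent experiments, n = 3–5.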

Row | SMILES | IC50 [1] | IC50 [2] | IC50 (K562) | IC50 (Tubulin) | IC50 [3] | Activity [4]
1 | COc1cc2c(cc1O)CC[C@@H]1[C@@H]2CC[C@]2(C)C(c3ccncc3)=CC[C@@H]12 | 1.2 µM | 1 µM | 0.9 µM | 4.1 µM | 0.6 µM | –
2 | COc1cc2c(cc1O)CC[C@@H]1[C@@H]2CC[C@]2(C)[C@@H](O)CC[C@@H]12 [2-METHOXYESTRADIOL] | 1.2 µM | 2.1 µM | 0.8 µM | 2.2 µM | 3.2 µM | –
3 | COc1cc2c(cc1O)CC[C@@H]1[C@@H]2CC[C@]2(C)C(c3cccnc3)=CC[C@@H]12 | > 10 µM | > 10 µM | > 10 µM | – | > 10 µM | inactive
4 | COc1cc2c(cc1O)CC[C@@H]1[C@@H]2CC[C@]2(C)[C@@H](c3cccnc3)CC[C@@H]12 | 0.8 µM | 1.9 µM | 1.1 µM | 5.1 µM | 5.2 µM | inactive
5 | COc1cc2c(cc1O)CC[C@@H]1[C@@H]2CC[C@]2(C)[C@@H](c3ccc4ccncc4c3)CC[C@@H]12 | > 10 µM | > 10 µM | > 10 µM | > 10 µM | 3.3 µM | –
6 | COc1cc2c(cc1O)CC[C@@H]1[C@@H]2CC[C@]2(C)C(c3cncc4ccccc34)=CC[C@@H]12 | 0.4 µM | 0.7 µM | 0.5 µM | 4.8 µM | 0.8 µM | inactive
7 | COc1cc2c(cc1O)CC[C@@H]1[C@@H]2CC[C@]2(C)[C@@H](c3cncc4c3CCCC4)CC[C@@H]12 | 0.4 µM | 0.9 µM | 0.5 µM | 2.5 µM | 1.1 µM | inactive
8 | COc1cc2c(cc1O)CC[C@@H]1[C@@H]2CC[C@]2(C)[C@@H](c3cccc4c3CCCN4)CC[C@@H]12 | 1.5 µM | 1.9 µM | 1.3 µM | 3.7 µM | 3.3 µM | inactive
9 | COc1cc2c(cc1O)CC[C@@H]1[C@@H]2CC[C@]2(C)C(c3cccc4cnccc34)=CC[C@@H]12 | 3.9 µM | 5.1 µM | 3.1 µM | 7.2 µM | 2.4 µM | –
10 | COc1cc2c(cc1O)CC[C@@H]1[C@@H]2CC[C@]2(C)[C@@H](c3ccncc3)CC[C@@H]12 | 1 µM | 1.6 µM | 1.4 µM | 5.8 µM | 4.2 µM | –
11 | COc1cc2c(cc1O)CC[C@@H]1[C@@H]2CC[C@]2(C)C(c3ccc4ccncc4c3)=CC[C@@H]12 | > 10 µM | > 10 µM | > 10 µM | – | > 10 µM | –
12 | COc1cc2c(cc1O)CC[C@@H]1[C@@H]2CC[C@]2(C)C(c3cccc4ncccc34)=CC[C@@H]12 | 1.2 µM | 2.9 µM | 1.1 µM | 3.1 µM | 2 µM | –
13 | COc1cc2c(cc1O)CC[C@@H]1[C@@H]2CC[C@]2(C)C(c3ccccc3)=CC[C@@H]12 | > 10 µM | > 10 µM | > 10 µM | – | > 10 µM | –
14 | COc1cc2c(cc1O)CC[C@@H]1[C@@H]2CC[C@]2(C)[C@@H](c3cccc4cnccc34)CC[C@@H]12 | 3 µM | 4.1 µM | 2.1 µM | 8.1 µM | 1.3 µM | –
15 | COc1cc2c(cc1O)CC[C@@H]1[C@@H]2CC[C@]2(C)[C@@H](c3ccc4cnccc4c3)CC[C@@H]12 | 0.5 µM | 0.9 µM | 0.7 µM | 2.1 µM | 0.6 µM | –
16 | COc1cc2c(cc1O)CC[C@@H]1[C@@H]2CC[C@]2(C)C(c3ccc4cnccc4c3)=CC[C@@H]12 | 0.2 µM | 1 µM | 0.4 µM | 2.2 µM | 0.7 µM | –
